These entries were drawn from the full list.
Apaf-1 act: activators of human Apaf-1 apoptosome, primary screen, biochemical, DEVD-Rh110 fluorescence, uHTS. Apaf-1 apoptosome caspase-3 activation; stronger effect = lower value. activity change, negative = activation, % at 20 µM. actives 0.31% (n = 330,000). AID 489031, 2010;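 active = activity change at or below -40% at 20 µM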
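system = biochemical Apaf-1 apoptosome reconstitution | buffer or medium = 20 mM HEPES pH 7.5 with CHAPS, BSA | also added = dATP and cytochrome c as apoptosome triggers, (Z-DEVD)2-Rh110 substrate | incubation = 30 min compound preincubation and 50 min reaction, both room temperature | measured by = fluorescence, 540 nm emission, 480 nm excitation | read-out basis = Caspase-3 cleavage activity downstream of Apaf-1 activation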
Rh110 act interf: Rh110 fluorescence interference by putative Apaf-1 activators, confirmation, artefact control for Apaf-1 activator project, biochemical, 20 µM; fluorescence interference (activity change), % at 20 µM, hits read low; quenched caspase reaction, Ex480/Em540; shares compounds with Apaf-1 act; 980 tested, under 10 active;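 active = mean activity change at or below -40% when tested at 20 µM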
Apaf-1 act conf: Apaf-1 activators, single-dose retest, confirmation, biochemical, fluorescence, DEVD-Rh110, 20 µM; shares compounds with Apaf-1 act; actives 5% (n = 980); reconstituted apoptosome caspase-3 activity; stronger effect = lower value; activity change, negative = activation, % at 20 µM;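 active = mean activity change at or below -40%, meaning activation of 40% or more, at 20 µM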
Fluor interf act: fluorescence interference of Apaf-1 activator hits, dose response, artefact control for Apaf-1 activator project. shares compounds with Apaf-1 act. fluorescence interference counterscreen, Apaf-1 activator assay. EC50, µM. 55 tested, under 10 active. AID 588592, 2011; call rule not given here
Of the large screens only hits and unclear results are named; the others gave an inactive call (follow-up assays come after a bar, where shown).

c1csc(-c2nc3c4ccccc4c4ccccc4c3[nH]2)c1	none
Cc1cc(C)c2sc(N(CCCN(C)C)C(=O)c3ccc(S(=O)(=O)N(C)C4CCCCC4)cc3)nc2c1	none
O=C1NC(=Nc2ccccc2)S/C1=C/c1cccs1	Apaf-1 act -300 | Rh110 act interf inactive | Apaf-1 act conf inactive
CCOC(=O)c1cnn(-c2c(Cc3ccccc3)c(C)nc3c(-c4ccccc4)c(C)nn23)c1N	none
COc1cc(N)c(Cc2nccc3cc(OC)c(OC)cc23)cc1OC	none
COc1ccccc1-n1ccnc1SCC(=O)NCc1ccco1	Apaf-1 act -146 | Rh110 act interf inactive | Apaf-1 act conf inactive
CCCCCCCCCCOC(=O)Cn1c(COc2ccccc2C)[n+](C)c2ccccc21	none
CCc1nnc(NC(=O)c2ccc(S(=O)(=O)N3CCCCC3)cc2)s1	none
CCN1C(=C(C#N)C#N)C=Cc2cc(C)ccc21	Apaf-1 act -49 | Rh110 act interf inactive | Apaf-1 act conf inactive
CCOC(=O)C1(CCOc2ccccc2)CCN(CC(O)CO)CC1 (stereo not drawn)	Apaf-1 act -53 | Rh110 act interf inactive | Apaf-1 act conf inactive
COC(=O)c1cc(S(=O)(=O)NCc2cccc(Br)c2)c[nH]1	Apaf-1 act -53 | Rh110 act interf inactive | Apaf-1 act conf inactive
Nc1ncc(Br)cc1N=Cc1ccccc1	none
Nc1cccnc1Sc1cccc(Cl)c1	none
CCOc1ccc(-c2nc(CSc3nnc(N)s3)cs2)cc1	Apaf-1 act -523 | Rh110 act interf inactive | Apaf-1 act conf inactive
CCOC(=O)C1CCCN(C2=C(NS(=O)(=O)c3ccc(Br)cc3)C(=O)c3ccccc3C2=O)C1 (stereo not drawn)	none | Fluor interf act inactive
CCCCCc1cc(=O)oc2c(C(CCN3CCCC(C)C3)c3ccc(OC)cc3)c(OC)cc(OC)c12 (stereo not drawn)	none
COc1cc2cc(NC(C)=O)cc(NCc3ccccc3)c2cc1OC	none
CCCCCCCCCn1c2c(c(=N)c3c1CCC3)CCC2	none
CN1C(=O)CC(Nc2cccc3cccc(N)c23)C1=O (stereo not drawn)	none
CCc1ccccc1OC[C@@H](O)CN[C@H]1CCCc2ccccc21	none
CCOC(=O)c1c(CN(C)C)n(C)c2c(O)c(N=NC(N)=O)c3ccc(Br)cc3c12	none
Cc1[nH]n(-c2ccccc2)c(=O)c1C(C[N+](=O)[O-])c1ccc(F)cc1 (stereo not drawn)	none
C[C@H](CO)N1C[C@H](C)[C@@H](CN(C)Cc2ccc(-c3ccccc3)cc2)Oc2c(NC(=O)Cc3ccccc3)cccc2C1=O	none
O/N=C(\c1ccccn1)C1CC1c1ccccc1 (stereo not drawn)	Apaf-1 act -63 | Rh110 act interf inactive | Apaf-1 act conf inactive
COc1ccccc1-c1nnc(C2CCN(S(=O)(=O)c3cccc([N+](=O)[O-])c3)CC2)o1	Apaf-1 act -53 | Rh110 act interf inactive | Apaf-1 act conf inactive
Cc1ccc(C2(c3noc(CN(C)CC4CCCCO4)n3)CCCC2)cc1 (stereo not drawn)	Apaf-1 act -413 | Rh110 act interf inactive | Apaf-1 act conf inactive
COc1cccc(N2C(=O)CC(Nc3ccc(N4CCOCC4)cc3)C2=O)c1 (stereo not drawn)	Apaf-1 act -393 | Rh110 act interf inactive | Apaf-1 act conf inactive
Cc1cc(C)c(C#N)c(SCC(=O)Nc2nonc2N)n1	none
COc1ccc(-n2nc(C(=O)NCC(=O)NC3CCCC(C)C3C)c3ccccc3c2=O)cc1 (stereo not drawn)	none
COc1cccc(Cn2c(N)c(C#N)c3nc4ccccc4nc32)c1OC	none
Cc1c(CCOC(=O)C2C3CC4CC(C3)CC2C4)sc[n+]1CC(=O)c1ccc(Br)cc1 (stereo not drawn)	none
NCCCS(=O)(=O)O	none
O=C(COc1ccc2c3c(c(=O)oc2c1)CCC3)N1CCN(c2ccc(F)cc2)CC1	none
CC(CCC(C)C(C)(C)C)[C@@H]1CC[C@H]2C3C[C@H](OS(O)(=S)=S)[C@H]4C[C@H](OS(O)(=S)=S)[C@@H](OS(O)(=S)=S)C[C@]4(C)[C@H]3CC[C@]12C (stereo partly drawn) (tested in a mixture with another compound)	none
Cc1oc2cc(OCC(=O)O)ccc2c(=O)c1Oc1ccccc1	Apaf-1 act -100 | Rh110 act interf inactive | Apaf-1 act conf inactive
COc1cc2nc(N3CCNCC3)nc(N)c2cc1OC	none
CN1/C(=C\C(=O)COC(=O)c2ccc([N+](=O)[O-])o2)C(C)(C)c2ccccc21	none
O=C(N/N=C/c1cc(Cl)cc([N+](=O)[O-])c1O)NC12CC3CC(CC(C3)C1)C2	Apaf-1 act -56 | Rh110 act interf inactive | Apaf-1 act conf -121 | Fluor interf act inactive
Oc1ccc(NCc2ccccc2OCc2ccccc2)cc1	none
COC(=O)C1=C(C)N(Cc2ccccc2)C(=NCc2ccc3c(c2)OCO3)N[C@H]1c1ccccc1	none
Cc1cc2nc(SCC(=O)Nc3nonc3C)c3c(c2cc1C)CCCC3	Apaf-1 act -48 | Rh110 act interf inactive | Apaf-1 act conf inactive
Cc1ccc(CN2CC(C(=O)N3CCN(S(=O)(=O)c4ccc(C)cc4C)CC3)CC2=O)cc1 (stereo not drawn)	none
CN1CCc2cc3c(c4c2[C@H]1[C@H](O)c1ccccc1-4)OCO3	none
O=C(NC(=S)Nc1ccccc1C(F)(F)F)c1ccccc1F	Apaf-1 act -244 | Rh110 act interf inactive | Apaf-1 act conf inactive
COCC(=O)O[C@]1(CCN(C)CCCc2nc3ccccc3[nH]2)CCc2cc(F)ccc2[C@@H]1C(C)C	none
C[C@H](CO)N1C[C@H](C)[C@@H](CN(C)Cc2ccc(Oc3ccccc3)cc2)Oc2c(NC(=O)C3CC3)cccc2C1=O	none
COc1ccc(C2=NO[C@@H]3[C@@H]4C[C@@H]([C@H]5C(=O)N(C)C(=O)[C@@H]45)[C@H]23)c(OC)c1	Apaf-1 act -63 | Rh110 act interf inactive | Apaf-1 act conf inactive
COc1ccc(-n2nc(C(=O)NCC(=O)NC3CCCC(C)C3C)c3ccccc3c2=O)c(OC)c1 (stereo not drawn)	none
CC[C@@H](C)[C@@H]1CN([C@@H](CN2CCC[C@H]2CN2C(N)=NC[C@H]2CC(C)C)C(C)C)C(=N)N1CCc1ccc(Cl)c(Cl)c1	none
O=C(NCc1cccnc1)c1cc(Sc2cccc(Cl)c2)nc2ccccc12	Apaf-1 act -47 | Rh110 act interf inactive | Apaf-1 act conf inactive
Cc1ccc(/C=N/NC(=O)CNC(=O)c2ccc(S(=O)(=O)N3CCCC3)cc2)o1	Apaf-1 act -522 | Rh110 act interf inactive | Apaf-1 act conf inactive
CCCCCCCCCCOC(=O)Cn1c(COc2ccc(Cl)cc2)[n+](C)c2ccccc21	none
Oc1ccc(Cl)cc1CNc1cccc2cccnc12	none
Cc1ccc(NC(=O)N(CCC#N)Cc2ccccc2)cc1	Apaf-1 act -471 | Rh110 act interf inactive | Apaf-1 act conf inactive
CCOC(=O)CNC(=O)C1c2ccccc2C(=O)N(c2ccc(OC)cc2)C1c1ccc(OC)cc1 (stereo not drawn)	Apaf-1 act -42 | Rh110 act interf inactive | Apaf-1 act conf inactive
CCCc1cc(C(=O)Nc2sc(C(C)=O)c(C)c2C(=O)OCC)no1	Apaf-1 act -192 | Rh110 act interf inactive | Apaf-1 act conf inactive

Screening results deposited in PubChem BioAssay by Sanford-Burnham Center for Chemical Genomics.
